In publication PMC2814311 (Journal of biological inorganic chemistry : JBIC : a …, 2009):

Assays:
breast cancer DCIS cells = assay: Cell proliferation assay; format: cell-based, human; conditions: for toxicity of compound alone: DCIS cells, compound without copper, 24 h, MTT
Method in brief: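 DCIS human breast cancer cells were kept in DMEM/F12 with 5% horse serum, bicarbonate, 10 mM HEPES and antibiotics at 37 °C, 5% CO2. They were grown to 70–80% confluency, then given test compound alone or premixed with CuCl2 at various concentrations for 24 h at 37 °C. Medium was removed before the MTT read-out. Viability is expressed as percent of DMSO-treated cells (mean±SD, n=4).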

[1] = Caco-2 permeability assay; format: in vitro ADME; conditions: human; for efflux ratio at 2 h, 50 μmol/L: Caco-2, pH 7.4; for Papp at 2 h, 50 μmol/L: 2 hrs at 37°C
Method in brief: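 Caco-2 cells were grown in MEM with 20% FBS at 37 °C and 5% CO2. They were seeded on transwell inserts at 0.165×10^5 cells/insert and cultured 21 days in 10% FBS MEM, with monolayer integrity checked by TEER. Monolayers were washed in HBSS/HEPES (10 mM, pH 7.4). Test compound (50 μmol/L) was added apically or basolaterally and incubated 2 h at 37 °C. The receiver side was quantified by UPLC/MS. Papp = dQ/dt×1/AC0, and efflux ratio = B→A/A→B.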

[2] = Cu-ligand binding by UV-vis titration; format: physicochemical; conditions: UV-vis titration with CuCl2 in methanol; 0.1 mM compound
[3] = test system: MCF10dcis.com (DCIS) cells; assay: Copper accumulation in breast cancer cells measured by ICP-OES; format: cell-based, human; conditions: for increase of intracellular copper level: compound-copper mixture; for difference in ability to accumulate cellular copper versus inactive analogs: 10 μM CuCl2 mixtures, 1 h (8-OHQ vs 2, 3) or 8 hrs (CQ vs 5, 6)
[4] = Parallel artificial membrane permeability assay; format: in vitro ADME; conditions: PAMPA
Method in brief: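 Test compound was supplied as a 10 mM DMSO stock and diluted 200-fold in pH 7.4 buffer. It was placed in the donor wells under an artificial lipid membrane filter plate holding pH 7.4 acceptor sink buffer. Plates were incubated 0.5 h at room temperature, with each well magnetically stirred. Donor and acceptor concentrations were measured by UV plate spectrometry in an automated workflow.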

[5] = Caco-2, pH 7.4, CaCo2 Papp A/B, apical to basolateral
[6] = Caco-2, pH 7.4, Caco2 Papp B/A, basolateral to apical

Row | Structure (SMILES) | efflux ratio at 2 h, 50 μmol/L [1] | Papp at 2 h, 50 μmol/L [1, 5] [×10⁻⁶ cm/s] | Papp at 2 h, 50 μmol/L [1, 6] [×10⁻⁶ cm/s] | formation of copper complex [2] | Papp at 0.5 hr, 50 µM [4] [×10⁻⁶ cm/s] | anti-proliferative effect of synthesized copper complex (breast cancer DCIS cells; unpublished work of the authors) | increase of intracellular copper level [3] | toxicity of compound alone (breast cancer DCIS cells) | toxicity of compound alone (breast cancer DCIS cells; listed as 8-OHQ) | difference in ability to accumulate cellular copper versus inactive analogs [3] | toxicity of compound alone (breast cancer DCIS cells; listed as CQ)
1 | [Cu+2].[O-]c1cccc2cccnc12.[O-]c1cccc2cccnc12 [Cu [8-OHQ]2] |  |  |  |  |  | comparable to their copper mixtures |  |  |  |  | 
2 | COc1cccc2cccnc12 [Compound 2, 8-methoxyquinoline] | 0.6 | 48.3 ± 2.6 | 29.9 ± 0.7 | could not form complexes with copper | 68.2 ± 10.9 |  | did not change the accumulation of intracellular copper |  |  |  | 
3 | Oc1cccc2cccnc12 [Compound 1, 8-hydroxyquinoline, reference compound] | 0.8 | 38 ± 14.8 | 29 ± 1.1 | bind to copper and form complexes | 21.3 ± 1.6 |  | 135 fold | some toxicity | much less or no toxicity | at least 100 fold | 
4 | COc1c(I)cc(Cl)c2cccnc12 [Compound 5, 5-chloro-7-iodo-8-methoxyquinoline] | 0.6 | 21.5 ± 3.1 | 12.5 ± 1.6 | could not form complexes with copper | 77.9 ± 5.4 |  | did not change the accumulation of intracellular copper |  |  |  | 
5 | Oc1c(I)cc(Cl)c2cccnc12 [Compound 4, 5-chloro-7-iodo-8-hydroxyquinoline, reference compound] | 0.7 | 47.3 ± 6.1 | 31.5 ± 2.2 | bind to copper and form complexes | 33.4 ± 3.1 |  |  | some toxicity |  | 40–50 fold | much less or no toxicity

Further lines, with some results ahead:

Row | efflux ratio at 2 h, 50 μmol/L [1] | Papp at 2 h, 50 μmol/L [1, 5] [×10⁻⁶ cm/s] | Papp at 2 h, 50 μmol/L [1, 6] [×10⁻⁶ cm/s] | formation of copper complex [2] | Papp at 0.5 hr, 50 µM [4] [×10⁻⁶ cm/s] | Structure (SMILES) | anti-proliferative effect of synthesized copper complex (breast cancer DCIS cells; unpublished work of the authors) | increase of intracellular copper level [3] | toxicity of compound alone (breast cancer DCIS cells) | toxicity of compound alone (breast cancer DCIS cells; listed as 8-OHQ) | difference in ability to accumulate cellular copper versus inactive analogs [3] | toxicity of compound alone (breast cancer DCIS cells; listed as CQ)
6 | 0.7 | 60.4 ± 2.4 | 41.3 ± 2.7 | could not form complexes with copper | 30.8 ± 4.9 | COc1ccc(Cl)c2cccnc12 [Compound 6, 5-chloro-8-methoxyquinoline] |  | did not change the accumulation of intracellular copper |  |  |  | 
7 | 0.5 | 20.7 ± 14.6 | 9.4 ± 2.5 | could not form complexes with copper | 72.6 ± 24.8 | CCOc1cccc2cccnc12 [Compound 3, 8-ethoxyquinoline] |  | did not change the accumulation of intracellular copper |  |  |  | 
